Assay results taken from ChEMBL document CHEMBL4334465, “SAR Studies on Aromatic Acylhydrazone-Based Inhibitors of Fungal Sphingolipid Synthesis as Next-Generation Antifungal Agents” (J Med Chem, 2019).
Converted amounts (≈) assume the structure as drawn. One block for each compound: values may come before it. The source made the active and inactive calls. The calls are words filed in the database; no cut-off is given here.

Experiments:
J774 = assay: Inhibition of glucosylceramide synthesis in mouse J774 cells in presence of [3H]palmitate; format: cell-based
Cryptococcus neoformans [1] = assay: Antifungal activity against Cryptococcus neoformans H99 infected in CBA/J mouse assessed as increase in survival at 1.2 mg/kg, ip; format: functional, organism-based; conditions: var grubii H99
Cryptococcus neoformans [2] = assay: Inhibition of glucosylceramide synthesis in Cryptococcus neoformans H99 in presence of [3H]palmitate; format: functional, organism-based; conditions: var grubii H99
Aspergillus fumigatus [3] = assay: Antifungal activity against Aspergillus fumigatus assessed as FICI in presence of voriconazole; format: functional
Procedure, shortened: (§1)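 Checkerboard combination scored by fractional inhibitory concentration index. Acylhydrazone serially diluted 16 to 0.015 μg/mL (11 dilutions). Partner drug in seven dilutions: fluconazole 12 to 0.19 μg/mL, amphotericin B 5 to 0.078 μg/mL, caspofungin, itraconazole or voriconazole 8 to 0.007 μg/mL.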

Aspergillus fumigatus [4] = assay: Antifungal activity against Aspergillus fumigatus measured after 24 to 72 hrs; format: functional
Procedure, shortened: (§2)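 Modified CLSI broth microdilution with inoculum per M27A3. Compounds were serially diluted 32 to 0.03 μg/mL. Media: C. neoformans in HEPES-buffered YNB without amino acids (pH 7.0, 2% glucose); Candida strains in YNB without ammonium sulfate or amino acids plus 1% asparagine (pH 7.0, 2% glucose); A. fumigatus in RPMI (pH 7.0, 2% glucose).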

Cryptococcus neoformans [5] = assay: Antifungal activity against Cryptococcus neoformans H99 assessed as FICI in presence of voriconazole; format: functional, var grubii H99; procedure, shortened: as §1
[Candida] auris [6] = Antifungal activity against Candida auris assessed as FICI in presence of caspofungin; format: functional, Candidozyma auris; procedure, shortened: as §1
Cryptococcus neoformans [7] = assay: Antifungal activity against Cryptococcus neoformans H99 assessed as FICI in presence of fluconazole; format: functional, var grubii H99; procedure, shortened: as §1
Candida albicans [8] = assay: Antifungal activity against Candida albicans measured after 24 to 72 hrs; format: functional; procedure, shortened: as §2
[Candida] auris [9] = Antifungal activity against Candida auris assessed as FICI in presence of voriconazole; format: functional, Candidozyma auris; procedure, shortened: as §1
Candida parapsilosis [10] = assay: Antifungal activity against Candida parapsilosis measured after 24 to 72 hrs; format: functional; conditions: Lodderomyces parapsilosis; procedure, shortened: as §2
Cryptococcus neoformans [11] = assay: Fungicidal activity against Cryptococcus neoformans H99 measured up to 96 hrs by time-kill assay; format: functional, organism-based; conditions: var grubii H99
Procedure, shortened: (§3)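 Overnight C. neoformans washed in PBS and resuspended in HEPES-buffered YNB, pH 7.4. 2 × 10⁴ cells exposed to a range of drug concentrations in 10 mL with 0.5% DMSO final, at 37°C, 5% CO₂, shaking at 200 rpm. Aliquots sampled over 96 h, diluted and plated on YPD; CFU counted after 48 h at 30°C.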

Candida parapsilosis [12] = assay: Antifungal activity against Candida parapsilosis assessed as FICI in presence of itraconazole; format: functional; procedure, shortened: as §1
Pichia kudriavzevii [13] = assay: Antifungal activity against Candida krusei 6258 assessed as FICI in presence of fluconazole; format: functional; procedure, shortened: as §1
[Candida] auris [14] = Antifungal activity against Candida auris assessed as FICI in presence of fluconazole; format: functional, Candidozyma auris; procedure, shortened: as §1
Pichia kudriavzevii [15] = assay: Antifungal activity against fluconazole-resistant Candida krusei assessed as FICI in presence of itraconazole; format: functional
Procedure, shortened: (§4)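 Checkerboard in 96-well plate. Test compound diluted 16 to 0.015 μg/mL (11 dilutions) against the partner drug in seven dilutions: fluconazole 12 to 0.19 μg/mL, caspofungin, itraconazole or voriconazole 8 to 0.007 μg/mL. Fractional inhibitory concentration index (FICI) calculated from the combinations.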

Cryptococcus neoformans [16] = assay: Antifungal activity against Cryptococcus neoformans H99 assessed as FICI in presence of amphotericin B; format: functional, var grubii H99; procedure, shortened: as §1
Candida albicans [17] = assay: Antifungal activity against Candida albicans assessed as FICI in presence of voriconazole; format: functional; procedure, shortened: as §1
[18] = Selectivity index, ratio of LD50 for human HepG2 cells to MIC80 for Cryptococcus neoformans H99; format: toxicity; conditions: read-out: Selectivity Index
Procedure, shortened: (§5)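 SI = LD₅₀/MIC₈₀. Cytotoxicity: A549 or HepG2 cells (DMEM, 10% FBS, passage 7, 10⁵ cells/well) adhered 14 h, then exposed to 0.03–128 μg/mL for 24 or 48 h at 37°C, 5% CO₂; MTT 4 h, formazan dissolved in DMSO, read at 570 nm. MIC₈₀ against C. neoformans from broth microdilution in HEPES-buffered YNB, pH 7.0.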

Pichia kudriavzevii [19] = assay: Antifungal activity against Candida krusei measured after 24 to 72 hrs; format: functional
Procedure, shortened: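 MIC by modified CLSI broth microdilution. Candida strains grown in YNB without ammonium sulfate or amino acids with 1% asparagine, pH 7.0, 2% glucose. Inoculum per CLSI M27A3. Compound serially diluted 32 to 0.03 μg/mL. Incubation 37°C, 5% CO₂, 24–72 h, then OD450. MIC80 taken as the lowest concentration giving 80% growth inhibition versus untreated control.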

Candida albicans [20] = assay: Antifungal activity against Candida albicans assessed as FICI in presence of itraconazole; format: functional; procedure, shortened: as §1
[Candida] auris [21] = Antifungal activity against Candida auris assessed as FICI in presence of itraconazole; format: functional, Candidozyma auris; procedure, shortened: as §1
Pichia kudriavzevii [22] = assay: Antifungal activity against fluconazole-resistant Candida krusei assessed as FICI in presence of caspofungin; format: functional; procedure, shortened: as §4
A549 = assay: Cytotoxicity against human A549 cells after 24 to 48 hrs by MTT assay; format: functional; conditions: read-out: LD50 (the source's name)
Procedure, shortened: (§6)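 A549 and HepG2 kept in DMEM with 10% FBS and 1% pen-strep. At passage 7, seeded at 10⁵ cells/well and allowed to adhere 14 h. Compound added at 0.03–128 μg/mL, untreated wells as controls. Incubation 37°C, 5% CO₂ for 24 or 48 h. MTT (5 mg/mL in PBS) added for 4 h, formazan dissolved in DMSO, OD570.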

Candida parapsilosis [23] = assay: Antifungal activity against Candida parapsilosis assessed as FICI in presence of fluconazole; format: functional; procedure, shortened: as §1
Cryptococcus neoformans [24] = assay: Fungicidal activity against Cryptococcus neoformans H99 measured after 72 hrs by time-kill assay; format: functional, var grubii H99; procedure, shortened: as §3
Pichia kudriavzevii [25] = assay: Antifungal activity against fluconazole-resistant Candida krusei assessed as FICI in presence of voriconazole; format: functional; procedure, shortened: as §4
Aspergillus fumigatus [26] = assay: Antifungal activity against Aspergillus fumigatus assessed as FICI in presence of fluconazole; format: functional; procedure, shortened: as §1
Pichia kudriavzevii [27] = assay: Antifungal activity against Candida krusei 6258 assessed as FICI in presence of voriconazole; format: functional; procedure, shortened: as §1
[28] = Selectivity index, ratio of LD50 for human A549 cells to MIC80 for Cryptococcus neoformans H99; format: toxicity; conditions: read-out: Selectivity Index; procedure, shortened: as §5
Candida albicans [29] = assay: Antifungal activity against Candida albicans assessed as FICI in presence of fluconazole; format: functional; procedure, shortened: as §1
Pichia kudriavzevii [30] = assay: Antifungal activity against Candida krusei 6258 assessed as FICI in presence of itraconazole; format: functional; procedure, shortened: as §1
Pichia kudriavzevii [31] = assay: Antifungal activity against Candida krusei 6258 assessed as FICI in presence of caspofungin; format: functional; procedure, shortened: as §1
HepG2 = assay: Cytotoxicity against human HepG2 cells after 24 to 48 hrs by MTT assay; format: functional; conditions: read-out: LD50 (the source's name); procedure, shortened: as §6
Aspergillus fumigatus [32] = assay: Antifungal activity against Aspergillus fumigatus assessed as FICI in presence of itraconazole; format: functional; procedure, shortened: as §1
Cryptococcus neoformans [33] = assay: Antifungal activity against Cryptococcus neoformans H99 measured after 24 to 72 hrs; format: functional; conditions: var grubii H99; procedure, shortened: as §2
Candida albicans [34] = assay: Antifungal activity against Candida albicans assessed as FICI in presence of caspofungin; format: functional; procedure, shortened: as §1
Pichia kudriavzevii [35] = assay: Antifungal activity against fluconazole-resistant Candida krusei assessed as FICI in presence of fluconazole; format: functional; procedure, shortened: as §4
Cryptococcus neoformans [36] = assay: Antifungal activity against Cryptococcus neoformans H99 assessed as FICI in presence of itraconazole; format: functional, var grubii H99; procedure, shortened: as §1
[Candida] auris [37] = Antifungal activity against Candida auris measured after 24 to 72 hrs; format: functional; conditions: Candidozyma auris; procedure, shortened: as §2
Candida parapsilosis [38] = assay: Antifungal activity against Candida parapsilosis assessed as FICI in presence of voriconazole; format: functional; procedure, shortened: as §1
Candida parapsilosis [39] = assay: Antifungal activity against Candida parapsilosis assessed as FICI in presence of caspofungin; format: functional; procedure, shortened: as §1

inhibition (INH) (J774): Dose-dependent effect
SMILES: Cc1ccccc1C(=O)N/N=C/c1cc(Br)ccc1O
Activity (Cryptococcus neoformans [1]): Active | inhibition (Cryptococcus neoformans [2]): Dose-dependent effect

SMILES: O=C(N/N=C/c1ccc(Br)cc1O)c1ccc(Br)cc1Br
fractional inhibitory concentration index (FICI) (Aspergillus fumigatus [3]): 0.515 | MIC80 (Aspergillus fumigatus [4]): > 16 µg/mL | fractional inhibitory concentration index (FICI) (Cryptococcus neoformans [5]): 0.072 | fractional inhibitory concentration index (FICI) ([Candida] auris [6]): 2 | fractional inhibitory concentration index (FICI) (Cryptococcus neoformans [7]): 0.065 | MIC80 (Candida albicans [8]): > 16 µg/mL | fractional inhibitory concentration index (FICI) ([Candida] auris [9]): 1.016 | MIC80 (Candida parapsilosis [10]): 8 µg/mL (≈ 16.8 µM) | Activity (Cryptococcus neoformans [11]): Dose-dependent effect | fractional inhibitory concentration index (FICI) (Candida parapsilosis [12]): 0.124 | fractional inhibitory concentration index (FICI) (Pichia kudriavzevii [13]): 2 | fractional inhibitory concentration index (FICI) ([Candida] auris [14]): 2 | fractional inhibitory concentration index (FICI) (Pichia kudriavzevii [15]): 0.252 | fractional inhibitory concentration index (FICI) (Cryptococcus neoformans [16]): 0.086 | fractional inhibitory concentration index (FICI) (Candida albicans [17]): 0.256 | selectivity ratio [18]: 2130 | MIC80 (Pichia kudriavzevii [19]): > 16 µg/mL | fractional inhibitory concentration index (FICI) (Candida albicans [20]): 0.128 | fractional inhibitory concentration index (FICI) ([Candida] auris [21]): 0.508 | fractional inhibitory concentration index (FICI) (Pichia kudriavzevii [22]): 2 | CC50 (A549): 64 µg/mL (≈ 134 µM) | fractional inhibitory concentration index (FICI) (Candida parapsilosis [23]): 1.002 | MFC100 (Cryptococcus neoformans [24]): 0.06 µg/mL (≈ 0.126 µM) | fractional inhibitory concentration index (FICI) (Pichia kudriavzevii [25]): 0.281 | fractional inhibitory concentration index (FICI) (Aspergillus fumigatus [26]): 2 | fractional inhibitory concentration index (FICI) (Pichia kudriavzevii [27]): 1.25 | selectivity ratio [28]: 1070 | fractional inhibitory concentration index (FICI) (Candida albicans [29]): 0.625 | fractional inhibitory concentration index (FICI) (Pichia kudriavzevii [30]): 1.063 | fractional inhibitory concentration index (FICI) (Pichia kudriavzevii [31]): 2 | CC50 (HepG2): 128 µg/mL (≈ 268 µM) | fractional inhibitory concentration index (FICI) (Aspergillus fumigatus [32]): 0.484 | MIC80 (Cryptococcus neoformans [33]): 0.06 µg/mL (≈ 0.126 µM) | fractional inhibitory concentration index (FICI) (Candida albicans [34]): 0.502 | fractional inhibitory concentration index (FICI) (Pichia kudriavzevii [35]): 2 | fractional inhibitory concentration index (FICI) (Cryptococcus neoformans [36]): 0.072 | MIC80 ([Candida] auris [37]): > 16 µg/mL | fractional inhibitory concentration index (FICI) (Candida parapsilosis [38]): 0.076 | fractional inhibitory concentration index (FICI) (Candida parapsilosis [39]): 2
